Experimental data: ChEMBL document CHEMBL4765392, “Development of coumarine derivatives as potent anti-filovirus entry inhibitors targeting viral glycoprotein” (Eur J Med Chem, 2020)

How the values were obtained:
[1] = Inhibition of envelope glycoprotein in HIV pseudotyped Zaire Ebolavirus infected in human A549 cells assessed as reduction in virus entry measured after 48 hrs by luciferase reporter gene assay; assay type: cell-based; details: A549, 48 h
Outline: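 A549 cells (5000/well, seeded 24 h prior) incubated 48 h with 3-fold serial compound dilutions premixed with HIV-backbone luciferase pseudovirions bearing EBOV GP. Entry quantified by luciferase signal, normalized to virus-alone cells. IC50 from logistic regression of dose-response curves.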

[2] = Cytotoxicity against human A549 cells assessed as reduction in cell viability by Celltiter-Glo assay; assay type: cell-based
Outline: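 Low-passage A549 cells seeded at 5000/well 24 h ahead, then exposed for 48 h to 3-fold serial compound dilutions in fresh media without virus. Viability read by CellTiter-Glo luminescence and normalized to medium-only cells. CC50 from logistic regression fit of dose-response curves.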

[3] = tested on: envelope glycoprotein of Zaire Ebolavirus; test: Selectivity index, ratio of CC50 for human A549 cells to IC50 for inhibition of envelope glycoprotein in HIV pseudotyped Zaire Ebolavirus infected in human A549 cells assessed as reduction in virus entry; assay type: toxicity, cell-based; details: read-out: Ratio CC50/IC50
Outline: (§1)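 IC50 wells also got HIV luciferase pseudovirions bearing MARV GP or EBOV GP, read by luciferase. CC50 wells got fresh media, read by CellTiter-Glo. Both values come from logistic dose-response fits, and the index is CC50 divided by IC50.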

[4] = tested on: envelope glycoprotein of Marburgvirus; test: Selectivity index, ratio of CC50 for human A549 cells to IC50 for inhibition of envelope glycoprotein in HIV pseudotyped Marburgvirus infected in human A549 cells assessed as reduction in virus entry; assay type: toxicity, cell-based; details: read-out: Ratio CC50/IC50; outline: as §1

| Structure (SMILES) | IC50 [1] [µM] | CC50 [2] [µM] | selectivity ratio [3] | selectivity ratio [4] |
| --- | --- | --- | --- | --- |
| Cc1c(Cc2ccccc2)c(=O)oc2cc(OCC(CN3CCC(C(N)=O)CC3)Oc3ccc(F)cc3)ccc12 (stereo unspecified) | 10.4 | 66.4 | 6.4 | 5.5 |
| Cc1c(Cc2ccc(-c3ccc(C=O)c(F)c3)cc2)c(=O)oc2cc(OCC(O)CN3CCC(C(N)=O)CC3)ccc12 (stereo unspecified) | 10.9 | 62.4 | 5.7 | 11.9 |
| Cc1c(Cc2ccccc2)c(=O)oc2cc(OCC(O)CNc3nccs3)ccc12 (stereo unspecified) | 2.1 | 93 | 44.3 | 33.2 |
| Cc1c(Cc2ccc(Br)cc2)c(=O)oc2cc(OCC(O)CN3CCC(C(N)=O)CC3)ccc12 (stereo unspecified) | 0.9 | > 100 | > 111 | 85.7 |
| Cc1c(Cc2ccccc2)c(=O)oc2cc(OCC(O)CNc3ccccc3)ccc12 (stereo unspecified) | > 100 | > 100 | – | 1 |
| Cc1c(Cc2ccc(OC(F)(F)F)cc2)c(=O)oc2cc(OC[C@@H](O)CN3CCC(C(N)=O)CC3)ccc12 | 0.7 | 64.9 | 92.6 | 46.3 |
| Cc1cc(F)ccc1Cc1c(C)c2ccc(OCC(O)CN3CCC(C(N)=O)CC3)cc2oc1=O (stereo unspecified) | 1.2 | > 100 | > 81.1 | 33.3 |
| Cc1cc(=O)oc2cc(OCC(O)CN3CCC(C(N)=O)CC3)ccc12 (stereo unspecified) | 9.3 | > 100 | > 10.8 | 12 |
| COc1ccccc1-c1ccc(Cc2c(C)c3ccc(OCC(O)CN4CCC(C(N)=O)CC4)cc3oc2=O)cc1 (stereo unspecified) | 1.5 | 91.6 | – | 30 |
| Cc1c(Cc2ccccc2)c(=O)oc2cc(OCC(CN3CCC(C(N)=O)CC3)Oc3ccc([N+](=O)[O-])cc3)ccc12 (stereo unspecified) | 16 | 94.8 | 5.9 | 11.5 |
| Cc1c(Cc2ccc(OC(F)(F)F)cc2)c(=O)oc2cc(OCC(O)CNCCc3ccncc3)ccc12 (stereo unspecified) | 2.2 | 14.3 | 6.6 | 10.7 |
| Cc1c(Cc2ccc(-c3ccccc3)cc2)c(=O)oc2cc(OCC(O)CNc3nccs3)ccc12 (stereo unspecified) | 2.7 | 38.1 | 14.1 | 29.3 |
| Cc1c(Cc2ccccc2)c(=O)oc2cc(OCC(O)CNCCCO)ccc12 (stereo unspecified) | 8.9 | 53.4 | 6 | 6.3 |
| Cc1c(Cc2ccccc2)c(=O)oc2cc(OCC(O)CNc3ccc(Br)cc3)ccc12 (stereo unspecified) | > 100 | > 100 | – | 1 |
| Cc1c(Cc2ccccc2)c(=O)oc2cc(OCC(O)CNCCc3ccccn3)ccc12 (stereo unspecified) | 3.6 | 54.9 | 15.6 | 9.3 |
| Cc1noc(C)c1-c1ccc(Cc2c(C)c3ccc(OCC(O)CN4CCC(C(N)=O)CC4)cc3oc2=O)cc1 (stereo unspecified) | 5.2 | 36.9 | 7.1 | 11.4 |
| Cc1c(Cc2ccccc2)c(=O)oc2cc(OCC(O)CNCC3CC3)ccc12 (stereo unspecified) | 3 | > 100 | > 33.3 | 31.6 |
| NC(=O)C1CCN(CC(O)COc2ccc3c(C4CC4)cc(=O)oc3c2)CC1 (stereo unspecified) | 17.7 | > 100 | > 5.7 | 3 |
| COC(=O)c1ccc(Cc2c(C)c3ccc(OCC(O)CN4CCC(C(N)=O)CC4)cc3oc2=O)cc1 (stereo unspecified) | 7.5 | > 100 | > 13.3 | 11 |
| C#CCNCC(O)COc1ccc2c(C)c(Cc3ccccc3)c(=O)oc2c1 (stereo unspecified) | 5.9 | 95.5 | 16.1 | 17.2 |
| Cc1c(Cc2ccc(-c3ccc(Cl)cc3)cc2)c(=O)oc2cc(OCC(O)CN3CCC(C(N)=O)CC3)ccc12 (stereo unspecified) | 1.4 | 32.9 | 22.9 | 31.8 |
| Cc1c(Cc2ccccc2)c(=O)oc2cc(OCC(O)CNCCc3ccncc3)ccc12 (stereo unspecified) | 0.9 | > 100 | > 111 | 36.6 |
| NC(=O)C1CCN(CC(O)COc2ccc3c(C4CC4)c(Cc4ccccc4)c(=O)oc3c2)CC1 (stereo unspecified) | 9.4 | > 100 | > 10.6 | 15.3 |
| Cc1c(Cc2ccc(F)cc2F)c(=O)oc2cc(OCC(O)CN3CCC(C(N)=O)CC3)ccc12 (stereo unspecified) | 1.2 | > 100 | > 81.1 | 23.6 |

| Structure (SMILES) | IC50 [1] [µM] | CC50 [2] [µM] | selectivity ratio [3] | selectivity ratio [4] |
| --- | --- | --- | --- | --- |
| Cc1c(Cc2cccc3ccccc23)c(=O)oc2cc(OCC(O)CN3CCC(C(N)=O)CC3)ccc12 (stereo unspecified) | 1.5 | 42.4 | 28.5 | 36.6 |
| Cc1c(Cc2ccccc2)c(=O)oc2cc(OCC(O)CNn3ccnn3)ccc12 (stereo unspecified) | > 100 | > 100 | – | 1 |
| Cc1c(Cc2ccc(-c3ccc(C#N)c(F)c3)cc2)c(=O)oc2cc(OCC(O)CN3CCC(C(N)=O)CC3)ccc12 (stereo unspecified) | 3.5 | 29.1 | 8.2 | 12.8 |
| Cc1c(Cc2ccccc2)c(=O)oc2cc(OCC(O)CNCCc3cccnc3)ccc12 (stereo unspecified) | 1.3 | 27.4 | 20.5 | 16.4 |
| Cc1c(Cc2ccccc2)c(=O)oc2cc(OCCCNc3nccs3)ccc12 | 18 | 50.1 | 2.8 | 3.1 |
| Cc1ccc2nc(NCC(O)COc3ccc4c(C)c(Cc5ccccc5)c(=O)oc4c3)sc2c1 (stereo unspecified) | 10.2 | > 100 | > 9.8 | 11.3 |
| Cc1c(Cc2ccc(OC(F)(F)F)cc2)c(=O)oc2cc(OCC(O)CN3CCC(C(N)=O)CC3)ccc12 (stereo unspecified) | 0.5 | 68.2 | 136 | 56.8 |
| Cc1c(Cc2ccc(-c3ccc(C(F)(F)F)cc3)cc2)c(=O)oc2cc(OCC(O)CN3CCC(C(N)=O)CC3)ccc12 (stereo unspecified) | 1.2 | > 100 | > 85.7 | 76.9 |
| Cc1c(Cc2ccccc2)c(=O)oc2cc(OCC(O)CNCc3cccs3)ccc12 (stereo unspecified) | 3.5 | 87.3 | 24.9 | 24.9 |
| Cc1c(Cc2ccccc2C(F)(F)F)c(=O)oc2cc(OCC(O)CN3CCC(C(N)=O)CC3)ccc12 (stereo unspecified) | 1.6 | > 100 | > 63.8 | 33 |
| Cc1c(Cc2ccc(Cl)cc2)c(=O)oc2cc(OCC(O)CN3CCC(C(N)=O)CC3)ccc12 (stereo unspecified) | 2.5 | 40 | 16.3 | 13.8 |
| Cc1c(Cc2ccccc2)c(=O)oc2cc(OCC(O)CNc3nc4ccccc4[nH]3)ccc12 (stereo unspecified) | > 100 | > 100 | – | 1 |
| Cc1c(Cc2ccc(F)cc2)c(=O)oc2cc(OCC(O)CN3CCC(C(N)=O)CC3)ccc12 (stereo unspecified) | 1.1 | 89.3 | 78.8 | 83.7 |
| COC(CNCCc1ccncc1)COc1ccc2c(C)c(Cc3ccccc3)c(=O)oc2c1 (stereo unspecified) | 2.8 | 16.6 | 5.9 | 9.6 |
| Cc1c(Cc2ccc(-c3ccccc3C#N)cc2)c(=O)oc2cc(OCC(O)CN3CCC(C(N)=O)CC3)ccc12 (stereo unspecified) | 1.8 | 33.2 | 17.5 | 18.2 |
| Cc1c(Cc2cccc(F)c2)c(=O)oc2cc(OCC(O)CN3CCC(C(N)=O)CC3)ccc12 (stereo unspecified) | 1.6 | 53.3 | 34 | 22.5 |
| Cc1c(Cc2ccccc2)c(=O)oc2cc(OCC(O)CN3CCC(C(N)=O)CC3)ccc12 (stereo unspecified) | 3.4 | > 100 | > 29.4 | 3.4 |
| Cc1c(Cc2ccccc2)c(=O)oc2cc(OCC(O)CNc3cc([N+](=O)[O-])ccc3O)ccc12 (stereo unspecified) | 81.3 | > 100 | 12 | 1 |
| Cc1c(Cc2ccc(C(C)(C)C)cc2)c(=O)oc2cc(OCC(O)CN3CCC(C(N)=O)CC3)ccc12 (stereo unspecified) | 11.7 | 14.7 | 1.3 | 2.5 |
| COc1ccc(OC(COc2ccc3c(C)c(Cc4ccccc4)c(=O)oc3c2)CN2CCC(C(N)=O)CC2)cc1 (stereo unspecified) | 10.5 | 94.9 | 9.1 | 11.9 |
| Cc1c(Cc2ccccc2)c(=O)oc2cc(OCC(O)CNCCCCCCO)ccc12 (stereo unspecified) | 1 | 40.3 | – | 16.6 |
| NC(=O)C1CCN(CC(O)COc2ccc3c(-c4ccccc4)c(Cc4ccccc4)c(=O)oc3c2)CC1 (stereo unspecified) | 2.9 | 25.2 | 8.6 | 11.6 |
| COc1ccc(Cc2c(C)c3ccc(OCC(O)CN4CCC(C(N)=O)CC4)cc3oc2=O)c(Br)c1 (stereo unspecified) | 2.5 | 44.4 | 18 | 8.6 |
| Cc1c(Cc2ccc(F)cc2Cl)c(=O)oc2cc(OCC(O)CN3CCC(C(N)=O)CC3)ccc12 (stereo unspecified) | 3.1 | 90.8 | 29 | 7.7 |
